Activity calls are given as the source filed them. No cut-off for these calls is given here.
Tests used:
[1] = target: T1, Diacylglycerol lipase-beta (Mus musculus) (UniProt Q91WC9); test: Inhibition of FP-rhodamine-labelled recombinant mouse DAGLbeta expressed in HEK293T cells at 100 nM preincubated for 30 mins followed by FP-rhodamine labelling measured after 30 mins by gel-based competitive ABPP assay; type: cell-based; details: HEK-293T
T1 sequence (whole entry): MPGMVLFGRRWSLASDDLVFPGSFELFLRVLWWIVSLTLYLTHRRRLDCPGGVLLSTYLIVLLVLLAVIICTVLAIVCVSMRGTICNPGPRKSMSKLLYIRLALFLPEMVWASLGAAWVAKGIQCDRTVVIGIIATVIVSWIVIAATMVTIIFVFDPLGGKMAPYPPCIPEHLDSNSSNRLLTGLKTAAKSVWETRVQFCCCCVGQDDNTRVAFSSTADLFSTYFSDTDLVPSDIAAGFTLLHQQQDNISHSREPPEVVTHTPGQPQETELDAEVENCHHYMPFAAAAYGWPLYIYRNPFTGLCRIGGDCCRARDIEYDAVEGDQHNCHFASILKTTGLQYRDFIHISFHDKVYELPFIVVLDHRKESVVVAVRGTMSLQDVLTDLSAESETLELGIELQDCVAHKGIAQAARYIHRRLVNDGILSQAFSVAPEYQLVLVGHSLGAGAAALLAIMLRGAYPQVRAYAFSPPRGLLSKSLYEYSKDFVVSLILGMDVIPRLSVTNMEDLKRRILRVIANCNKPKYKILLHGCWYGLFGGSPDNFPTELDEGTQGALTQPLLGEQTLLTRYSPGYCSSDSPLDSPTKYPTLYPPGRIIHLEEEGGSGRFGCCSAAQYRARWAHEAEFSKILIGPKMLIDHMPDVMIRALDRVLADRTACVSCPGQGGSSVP
How it was run: (§1)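 Mouse DAGLβ transiently overexpressed in HEK293T. Lysate diluted to 0.3 mg/mL in 50 mM HEPES pH 7.2, 100 mM NaCl, 5 mM CaCl₂, 0.1% Triton X-100, 10% DMSO. Compound preincubated 30 min at 37 °C, then 1 μM probe for 30 min at 37 °C, SDS-PAGE and in-gel fluorescence.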

[2] = target: T1, Diacylglycerol lipase-beta (Mus musculus); test: Inhibition of FP-rhodamine-labelled recombinant mouse DAGLbeta expressed in HEK293T cells at 10 uM preincubated for 30 mins followed by FP-rhodamine labelling measured after 30 mins by gel-based competitive ABPP assay; type: cell-based; details: HEK-293T; how it was run: as §1
[3] = target: T2, Monoacylglycerol lipase ABHD6 (Mus musculus) (UniProt Q8R2Y0); test: Inhibition of ABHD6 in FP-rhodamine-labelled mouse brain membrane at 10 nM preincubated for 30 mins followed by FP-rhodamine labelling measured after 30 mins by gel-based competitive ABPP assay; type: tissue-based
T2 sequence (whole entry): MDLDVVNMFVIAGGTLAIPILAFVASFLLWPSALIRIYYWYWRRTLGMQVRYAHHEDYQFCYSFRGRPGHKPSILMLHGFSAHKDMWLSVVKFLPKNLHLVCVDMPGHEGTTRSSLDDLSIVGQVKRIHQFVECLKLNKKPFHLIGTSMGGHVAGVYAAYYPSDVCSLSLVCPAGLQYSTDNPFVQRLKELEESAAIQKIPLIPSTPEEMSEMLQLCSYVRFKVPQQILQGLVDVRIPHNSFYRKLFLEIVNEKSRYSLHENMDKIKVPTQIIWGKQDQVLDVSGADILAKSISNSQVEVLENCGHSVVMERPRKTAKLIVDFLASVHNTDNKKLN
How it was run: (§2)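 Mouse brain membrane proteome (1 mg/mL) preincubated with compound for 30 min at 37 °C, then labelled with FP-rhodamine or HT-01 (1 μM final) for 30 min at 37 °C. Quenched in SDS loading buffer, run on 10% SDS-PAGE and scanned for in-gel fluorescence. Bands assigned by gel migration.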

[4] = target: T2, Monoacylglycerol lipase ABHD6 (Mus musculus); test: Inhibition of ABHD6 in FP-rhodamine-labelled mouse brain membrane at 0.01 uM after 30 mins preincubated for 30 mins followed by HT-01 labelling measured after 30 mins by gel-based competitive ABPP assay; type: tissue-based; how it was run: as §2
[5] = target: T3, Monoglyceride lipase (Mus musculus) (UniProt O35678); test: Inhibition of MGLL in FP-rhodamine-labelled mouse brain membrane at 10 uM after 30 mins preincubated for 30 mins followed by HT-01 labelling measured after 30 mins by gel-based competitive ABPP assay; type: tissue-based; how it was run: as §2
T3 sequence (whole entry): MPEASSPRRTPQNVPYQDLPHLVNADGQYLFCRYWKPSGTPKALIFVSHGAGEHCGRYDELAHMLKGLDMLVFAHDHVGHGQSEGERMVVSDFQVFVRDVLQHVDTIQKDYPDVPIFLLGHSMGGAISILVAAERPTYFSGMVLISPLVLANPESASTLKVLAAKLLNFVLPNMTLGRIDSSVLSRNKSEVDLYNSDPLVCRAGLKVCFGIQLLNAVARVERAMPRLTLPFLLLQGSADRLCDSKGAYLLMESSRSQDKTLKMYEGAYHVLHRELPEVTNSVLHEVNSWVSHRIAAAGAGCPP

[6] = target: T2, Monoacylglycerol lipase ABHD6 (Mus musculus); test: Inhibition of ABHD6 in FP-rhodamine-labelled mouse brain membrane at 1 nM preincubated for 30 mins followed by FP-rhodamine labelling measured after 30 mins by gel-based competitive ABPP assay; type: tissue-based; how it was run: as §2
[7] = target: T1, Diacylglycerol lipase-beta (Mus musculus); test: Inhibition of FP-rhodamine-labelled recombinant mouse DAGLbeta expressed in HEK293T cells at 1 uM preincubated for 30 mins followed by FP-rhodamine labelling measured after 30 mins by gel-based competitive ABPP assay; type: cell-based; details: HEK-293T; how it was run: as §1
[8] = target: Acyl-protein thioesterase 1 (Mus musculus) (UniProt P97823); test: Inhibition of FP-rhodamine-labelled recombinant mouse LYPLA1 at 10 uM preincubated for 30 mins followed by FP-rhodamine labelling measured after 30 mins by gel-based competitive ABPP assay
[9] = target: Acyl-protein thioesterase 2 (Mus musculus) (UniProt Q9WTL7); test: Inhibition of FP-rhodamine-labelled recombinant mouse LYPLA2 at 10 uM preincubated for 30 mins followed by FP-rhodamine labelling measured after 30 mins by gel-based competitive ABPP assay
[10] = target: T4, Fatty-acid amide hydrolase 1 (Mus musculus) (UniProt O08914); test: Inhibition of mouse brain FAAH at 10 uM after 30 mins by FP-rhodamine ABPP-based SDS-PAGE analysis relative to control
T4 sequence (whole entry): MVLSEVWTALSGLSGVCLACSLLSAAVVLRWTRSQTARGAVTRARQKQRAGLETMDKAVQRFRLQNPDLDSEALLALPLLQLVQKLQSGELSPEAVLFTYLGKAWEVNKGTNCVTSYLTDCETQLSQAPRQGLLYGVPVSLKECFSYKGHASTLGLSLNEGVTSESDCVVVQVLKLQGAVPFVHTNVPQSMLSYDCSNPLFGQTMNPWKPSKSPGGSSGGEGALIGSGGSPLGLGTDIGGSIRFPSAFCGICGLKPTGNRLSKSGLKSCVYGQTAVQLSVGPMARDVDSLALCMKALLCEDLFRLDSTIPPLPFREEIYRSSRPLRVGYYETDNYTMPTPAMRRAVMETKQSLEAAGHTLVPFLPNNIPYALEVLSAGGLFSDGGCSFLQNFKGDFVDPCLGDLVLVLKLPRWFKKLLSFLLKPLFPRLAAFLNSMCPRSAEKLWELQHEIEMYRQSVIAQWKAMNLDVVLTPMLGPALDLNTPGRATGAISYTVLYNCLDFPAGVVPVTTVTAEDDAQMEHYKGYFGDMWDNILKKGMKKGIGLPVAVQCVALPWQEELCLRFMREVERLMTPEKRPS

[11] = target: T3, Monoglyceride lipase (Mus musculus); test: Inhibition of mouse brain MGLL at 10 uM after 30 mins by FP-rhodamine ABPP-based mass spectrometry relative to control
[12] = target: T2, Monoacylglycerol lipase ABHD6 (Mus musculus); test: Inhibition of ABHD6 in HT-01-labelled mouse Neuro2a cell membrane at 0.003 to 0.6 uM preincubated for 30 mins followed by HT-01 labelling measured after 30 mins by gel-based competitive ABPP assay
How it was run: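 Neuro2A membrane proteome (1 mg/mL) preincubated with compound for 30 min at 37 °C, then labelled with HT-01 (1 μM, 30 min, 37 °C). SDS-PAGE and in-gel fluorescence scanning, with activity taken from integrated band intensity.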

[13] = target: T2, Monoacylglycerol lipase ABHD6 (Mus musculus); test: Inhibition of ABHD6 in FP-rhodamine-labelled mouse brain membrane at 10 to 0.0032 uM preincubated for 30 mins followed by FP-rhodamine labelling measured after 30 mins by gel-based competitive ABPP assay; type: tissue-based; how it was run: as §2
[14] = target: T2, Monoacylglycerol lipase ABHD6 (Mus musculus); test: Inhibition of ABHD6 in azide-rhodamine-labelled mouse Neuro2a cell membrane at 0.01 to 0.6 uM preincubated for 1 hr followed by azide-rhodamine labelling by SDS-PAGE-based in-gel fluorescence scanning assay
How it was run: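 Live Neuro2A cells (DMEM, 10% FBS) treated with compound for 1 hr at 37 °C, then lysed. The membrane proteome was conjugated to azide-rhodamine by click chemistry, resolved by SDS-PAGE and scanned for in-gel fluorescence.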

[15] = target: T4, Fatty-acid amide hydrolase 1 (Mus musculus); test: Inhibition of FAAH in FP-rhodamine-labelled mouse brain membrane at 0.4 to 10 uM preincubated for 30 mins followed by FP-rhodamine labelling measured after 30 mins by gel-based competitive ABPP assay; type: tissue-based; how it was run: as §2

Acyl-protein thioesterase 2 (Mus musculus), sequence (Q9WTL7 whole entry): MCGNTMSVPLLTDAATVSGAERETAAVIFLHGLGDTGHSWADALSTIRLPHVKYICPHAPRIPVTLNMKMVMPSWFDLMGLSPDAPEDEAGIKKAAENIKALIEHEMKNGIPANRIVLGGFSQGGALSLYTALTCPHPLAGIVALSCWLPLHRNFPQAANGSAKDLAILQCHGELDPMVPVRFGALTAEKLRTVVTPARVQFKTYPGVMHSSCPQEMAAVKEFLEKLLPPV
Acyl-protein thioesterase 1 (Mus musculus), sequence (P97823 whole entry): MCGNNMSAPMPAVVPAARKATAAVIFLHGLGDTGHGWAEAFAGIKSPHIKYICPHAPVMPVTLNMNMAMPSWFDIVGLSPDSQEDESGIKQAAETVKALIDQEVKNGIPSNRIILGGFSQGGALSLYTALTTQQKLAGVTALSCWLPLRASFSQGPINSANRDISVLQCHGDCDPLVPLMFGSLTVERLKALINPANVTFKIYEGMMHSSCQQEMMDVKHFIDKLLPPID

Compound	inhibition [1]	inhibition [2]	inhibition [3]	inhibition [4]	inhibition [5]	inhibition [6]	inhibition [7]	inhibition [8]	inhibition [9]	inhibition [10]	inhibition [11]	inhibition [12]	inhibition [13]	inhibition [14]	inhibition [15]
O=C(N1CCCCC1Cc1ccccc1)n1cc(-c2ccc(-c3cccc(CO)c3)cc2)nn1 (racemic)	37%	91%	91%	Active	Active										
COc1ccc(-c2ccc(-c3cn(C(=O)N4CCCCC4c4ccccc4)nn3)cc2)cc1 (racemic)	0%	0%	30%	Active	Active					Active					
COc1ccccc1-c1ccc(-c2cn(C(=O)N3CCCCC3Cc3ccccc3)nn2)cc1 (racemic)	66%	100%	89%	Active	Active						Active				
C#CCOCCCc1ccc(C2CCCCN2C(=O)n2cc(-c3ccc(-c4ccc(OC)cc4)cc3)nn2)cc1 (racemic)												Active	Active	Active	Active
O=C(N1CCCCC1c1ccccc1)n1cc(-c2ccc(-c3ccccc3CO)cc2)nn1 (racemic)			98%			38%	0%	Active	Active	Active					
COc1ccccc1-c1ccc(-c2cn(C(=O)N3CCCCC3c3ccccc3)nn2)cc1 (racemic)	14%	70%	82%	Active	Active					Active	Active				

Further lines, results first:

inhibition [1]	inhibition [2]	inhibition [3]	inhibition [4]	inhibition [5]	inhibition [6]	inhibition [7]	inhibition [8]	inhibition [9]	inhibition [10]	inhibition [11]	inhibition [12]	inhibition [13]	inhibition [14]	inhibition [15]	Compound
		27%			17%	0%	Active	Active	Active						NC(=O)c1ccc(-c2ccc(-c3cn(C(=O)N4CCCCC4c4ccccc4)nn3)cc2)cc1 (racemic)
		94%			33%	4%			Active						O=C(O)c1cccc(-c2ccc(-c3cn(C(=O)N4CCCCC4CCc4ccccc4)nn3)cc2)c1 (racemic)
15%	58%	79%	Active	Active											O=C(c1ccc(-c2ccc(-c3cn(C(=O)N4CCCCC4Cc4ccccc4)nn3)cc2)cc1)N1CCCCC1 (racemic)
		47%			18%	0%	Active	Active	Active						O=C(N1CCCCC1c1ccccc1)n1cc(-c2ccc(-c3ccc(CO)cc3)cc2)nn1 (racemic)
		94%			35%	0%	Active	Active							O=C(c1ccc(-c2ccc(-c3cn(C(=O)N4CCCCC4c4ccccc4)nn3)cc2)cc1)N1CCCCC1 (racemic)

Reference: ChEMBL document CHEMBL3259629, “Discovery and optimization of piperidyl-1,2,3-triazole ureas as potent, selective, and in vivo-active inhibitors of α/β-hydrolase domain containing 6 (ABHD6)” (J Med Chem, 2013)
